Results on 12 compounds are retold here after ChEMBL document CHEMBL3763019, “Discovery of benzenesulfonamide derivatives as potent PI3K/mTOR dual inhibitors with in vivo efficacies against hepatocellular carcinoma” (Bioorg Med Chem, 2016).

A short description of data set [1]: Cytotoxicity against human HCT116 cells after 72 hrs by MTT assay. The format is functional, cell-based. The note with it: HCT-116, 72 h. The gist of the method: (§1)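 Log-phase cells at 40,000–50,000 cells/mL in DMEM with 10% FBS and antibiotics were seeded and cultured overnight at 37 °C, 5% CO₂. Compounds were diluted in DMSO/PBS from 10^-4 to 10^-9 M and applied for 72 h. MTT (5 mg/mL stock) was then added for 4 h and absorbance read at 570 nm. IC50 came from nonlinear regression on triplicate wells, averaged.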

Data set [2] deals with T1, Phosphatidylinositol 4,5-bisphosphate 3-kinase catalytic subunit gamma isoform (Homo sapiens, UniProt P48736). In words: Inhibition of PI3K-gamma (unknown origin) at 10 nM after 40 mins by ADP-Glo luminescent kinase assay. Summed up: (§2)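 Final enzyme was PI3Kβ 4.8 nM and PI3Kγ 7.6 nM. ADP-Glo reagent stopped the reaction (40 min), then detection reagent was added (60 min) and luminescence read. Percent inhibition was derived from RLU.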
Target sequence in this assay (P48736 whole entry, looked up, canonical isoform): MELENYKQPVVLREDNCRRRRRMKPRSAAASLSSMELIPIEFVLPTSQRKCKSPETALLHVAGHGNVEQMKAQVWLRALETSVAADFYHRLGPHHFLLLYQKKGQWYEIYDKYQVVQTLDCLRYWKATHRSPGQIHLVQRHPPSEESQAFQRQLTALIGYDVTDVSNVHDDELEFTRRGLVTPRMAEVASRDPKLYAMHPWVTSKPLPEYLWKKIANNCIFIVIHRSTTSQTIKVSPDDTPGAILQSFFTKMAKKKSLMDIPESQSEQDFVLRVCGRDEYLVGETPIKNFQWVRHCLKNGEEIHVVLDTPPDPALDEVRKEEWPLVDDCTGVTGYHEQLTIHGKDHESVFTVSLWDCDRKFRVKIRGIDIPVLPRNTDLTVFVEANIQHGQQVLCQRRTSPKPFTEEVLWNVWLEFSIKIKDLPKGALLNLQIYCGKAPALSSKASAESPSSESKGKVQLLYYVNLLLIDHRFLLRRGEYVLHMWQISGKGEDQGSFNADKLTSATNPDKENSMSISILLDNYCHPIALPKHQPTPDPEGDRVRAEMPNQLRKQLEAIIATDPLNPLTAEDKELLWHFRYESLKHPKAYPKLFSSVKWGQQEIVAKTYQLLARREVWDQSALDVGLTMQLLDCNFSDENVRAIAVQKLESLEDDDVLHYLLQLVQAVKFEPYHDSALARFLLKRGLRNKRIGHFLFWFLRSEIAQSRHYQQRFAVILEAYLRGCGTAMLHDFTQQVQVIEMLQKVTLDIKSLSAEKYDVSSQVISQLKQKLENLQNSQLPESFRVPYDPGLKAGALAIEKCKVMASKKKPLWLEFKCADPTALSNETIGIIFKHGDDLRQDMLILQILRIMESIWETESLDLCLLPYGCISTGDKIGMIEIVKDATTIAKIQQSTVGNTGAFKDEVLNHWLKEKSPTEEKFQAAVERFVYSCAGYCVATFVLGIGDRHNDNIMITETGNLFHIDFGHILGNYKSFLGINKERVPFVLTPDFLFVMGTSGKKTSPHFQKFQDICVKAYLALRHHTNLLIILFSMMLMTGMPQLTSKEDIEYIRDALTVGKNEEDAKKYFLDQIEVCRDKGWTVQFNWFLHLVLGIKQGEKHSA

In data set [3] the target is Phosphatidylinositol 4,5-bisphosphate 3-kinase catalytic subunit alpha isoform (Homo sapiens, UniProt P42336). In words: Inhibition of PI3K-alpha (unknown origin) using PIP2 as substrate incubated for 1 hr by Kinase-Glo luminescent kinase assay. (In general: In Kinase-Glo more light means more ATP remaining.)
Chain of Phosphatidylinositol 4,5-bisphosphate 3-kinase catalytic subunit alpha isoform (P42336 whole entry, canonical isoform): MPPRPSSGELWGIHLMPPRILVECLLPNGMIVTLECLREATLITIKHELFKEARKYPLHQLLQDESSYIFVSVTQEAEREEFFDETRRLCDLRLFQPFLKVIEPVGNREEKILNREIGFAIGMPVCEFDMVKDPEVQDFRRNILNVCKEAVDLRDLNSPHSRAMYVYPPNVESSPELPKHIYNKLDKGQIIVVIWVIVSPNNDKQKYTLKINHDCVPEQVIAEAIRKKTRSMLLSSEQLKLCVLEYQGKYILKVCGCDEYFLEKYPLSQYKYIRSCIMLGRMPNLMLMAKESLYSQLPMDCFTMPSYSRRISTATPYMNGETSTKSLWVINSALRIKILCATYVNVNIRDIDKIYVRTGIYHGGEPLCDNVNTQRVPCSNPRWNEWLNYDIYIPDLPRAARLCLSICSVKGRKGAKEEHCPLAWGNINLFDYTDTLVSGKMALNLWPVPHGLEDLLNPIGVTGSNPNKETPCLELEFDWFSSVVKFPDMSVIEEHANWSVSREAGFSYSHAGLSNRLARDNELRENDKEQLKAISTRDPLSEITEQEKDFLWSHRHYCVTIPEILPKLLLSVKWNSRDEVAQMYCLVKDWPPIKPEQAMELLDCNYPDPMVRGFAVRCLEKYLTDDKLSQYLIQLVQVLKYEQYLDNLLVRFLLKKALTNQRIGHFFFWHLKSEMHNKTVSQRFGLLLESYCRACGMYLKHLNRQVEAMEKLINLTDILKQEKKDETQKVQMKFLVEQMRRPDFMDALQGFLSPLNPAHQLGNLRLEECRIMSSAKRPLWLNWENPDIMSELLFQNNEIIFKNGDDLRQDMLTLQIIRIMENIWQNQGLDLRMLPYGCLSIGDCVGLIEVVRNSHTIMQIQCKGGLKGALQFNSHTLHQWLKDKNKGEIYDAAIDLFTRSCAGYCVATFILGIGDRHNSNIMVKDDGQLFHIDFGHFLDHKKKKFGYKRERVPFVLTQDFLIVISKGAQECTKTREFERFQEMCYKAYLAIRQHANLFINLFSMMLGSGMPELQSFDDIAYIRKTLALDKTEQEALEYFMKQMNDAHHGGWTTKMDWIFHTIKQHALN
Data set [4] addresses T2, Phosphatidylinositol 4,5-bisphosphate 3-kinase catalytic subunit beta isoform (Homo sapiens, UniProt P42338). The data set can be described thus: Inhibition of PI3K-beta (unknown origin) at 10 nM after 40 mins by ADP-Glo luminescent kinase assay. Summed up: as §2
Target sequence in this assay (P42338 whole entry, looked up, canonical isoform): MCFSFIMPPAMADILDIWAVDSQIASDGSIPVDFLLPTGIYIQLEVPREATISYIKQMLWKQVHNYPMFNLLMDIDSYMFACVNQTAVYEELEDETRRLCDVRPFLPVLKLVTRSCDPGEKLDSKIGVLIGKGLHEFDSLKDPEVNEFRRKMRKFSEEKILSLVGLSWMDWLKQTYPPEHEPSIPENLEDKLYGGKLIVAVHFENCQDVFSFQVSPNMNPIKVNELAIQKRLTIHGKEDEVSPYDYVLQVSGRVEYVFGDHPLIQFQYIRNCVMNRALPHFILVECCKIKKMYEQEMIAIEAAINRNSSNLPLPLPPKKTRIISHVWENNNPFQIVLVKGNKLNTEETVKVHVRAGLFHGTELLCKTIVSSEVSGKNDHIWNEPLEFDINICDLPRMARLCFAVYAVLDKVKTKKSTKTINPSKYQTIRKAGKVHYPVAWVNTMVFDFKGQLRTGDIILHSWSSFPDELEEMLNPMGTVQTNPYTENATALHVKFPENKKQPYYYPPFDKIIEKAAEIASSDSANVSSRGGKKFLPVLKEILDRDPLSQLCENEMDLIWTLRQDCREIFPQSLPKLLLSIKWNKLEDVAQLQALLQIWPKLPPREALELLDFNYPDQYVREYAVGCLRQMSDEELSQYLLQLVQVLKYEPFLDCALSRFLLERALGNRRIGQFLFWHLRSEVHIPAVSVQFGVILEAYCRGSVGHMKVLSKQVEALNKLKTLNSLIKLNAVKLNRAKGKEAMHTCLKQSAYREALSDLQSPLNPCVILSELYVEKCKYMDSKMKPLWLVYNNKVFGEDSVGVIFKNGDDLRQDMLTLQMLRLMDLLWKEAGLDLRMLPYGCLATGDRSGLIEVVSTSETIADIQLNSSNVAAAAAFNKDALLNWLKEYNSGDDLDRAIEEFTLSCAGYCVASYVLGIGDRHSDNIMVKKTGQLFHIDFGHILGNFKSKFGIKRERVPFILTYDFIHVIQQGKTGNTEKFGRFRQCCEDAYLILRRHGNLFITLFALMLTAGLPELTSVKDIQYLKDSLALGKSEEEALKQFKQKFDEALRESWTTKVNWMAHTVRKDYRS
Data set [5] in a line: Cytotoxicity against human Bel7404 cells after 72 hrs by MTT assay. In kind it is functional, cell-based. To be noted: BEL-7404, 72 h. Summed up:
as §1
In general terms: Tetrazolium assays rely on reduction of a dye to a coloured formazan, in cell work by metabolically active cells.

Data set [6] concerns the target T3, Phosphatidylinositol 4,5-bisphosphate 3-kinase catalytic subunit delta isoform (Homo sapiens) (UniProt O00329).
T3 sequence (whole entry): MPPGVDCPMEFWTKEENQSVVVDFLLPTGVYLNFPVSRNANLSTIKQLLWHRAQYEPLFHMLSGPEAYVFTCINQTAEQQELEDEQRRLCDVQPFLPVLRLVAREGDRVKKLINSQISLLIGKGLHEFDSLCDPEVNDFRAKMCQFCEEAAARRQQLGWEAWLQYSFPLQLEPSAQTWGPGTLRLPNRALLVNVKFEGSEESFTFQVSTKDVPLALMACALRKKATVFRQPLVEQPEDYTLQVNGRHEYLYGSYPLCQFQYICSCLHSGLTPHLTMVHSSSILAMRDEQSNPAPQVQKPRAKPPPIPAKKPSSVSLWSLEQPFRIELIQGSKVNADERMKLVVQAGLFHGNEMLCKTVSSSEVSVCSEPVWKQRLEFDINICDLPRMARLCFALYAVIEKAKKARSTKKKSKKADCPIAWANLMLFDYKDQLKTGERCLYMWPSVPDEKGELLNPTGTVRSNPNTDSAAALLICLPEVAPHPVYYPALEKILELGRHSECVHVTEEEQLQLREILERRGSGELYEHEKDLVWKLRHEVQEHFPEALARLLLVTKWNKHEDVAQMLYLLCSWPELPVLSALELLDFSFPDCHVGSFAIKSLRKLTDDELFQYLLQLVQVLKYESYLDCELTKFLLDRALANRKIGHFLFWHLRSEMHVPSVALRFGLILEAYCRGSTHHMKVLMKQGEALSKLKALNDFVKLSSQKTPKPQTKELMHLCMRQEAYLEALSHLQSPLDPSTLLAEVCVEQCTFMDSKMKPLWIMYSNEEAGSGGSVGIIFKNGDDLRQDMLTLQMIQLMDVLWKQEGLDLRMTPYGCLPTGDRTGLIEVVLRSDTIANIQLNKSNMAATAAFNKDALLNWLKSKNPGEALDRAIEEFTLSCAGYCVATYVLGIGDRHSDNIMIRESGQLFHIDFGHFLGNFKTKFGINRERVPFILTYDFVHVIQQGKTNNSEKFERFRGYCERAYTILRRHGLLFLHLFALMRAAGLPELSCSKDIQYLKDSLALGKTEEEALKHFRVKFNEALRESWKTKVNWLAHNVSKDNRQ
In words: Inhibition of PI3K-delta (unknown origin) using PIP2 as substrate at 10 nM incubated for 1 hr by Kinase-Glo luminescent kinase assay. The gist of the method: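 Final PIP2 was 50 µM and ATP 25 µM; PI3Kδ was 1.65 nM. Reactions ran 1 h at room temperature, then Kinase-Glo was added for 15 min before reading luminescence. Percent inhibition was derived from RLU. Dose-response used ten 3-fold dilutions (top 100 or 500 nM) in duplicate.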

The next data set concerns A549. In words: Cytotoxicity against human A549 cells after 72 hrs by MTT assay. The format is functional, cell-based. The note with it: A549, 72 h. Summed up: as §1
The test system of the next data set is MDA-MB-231. In words: Cytotoxicity against human MDA-MB-231 cells after 72 hrs by MTT assay. In kind it is functional, cell-based. To be noted: MDA-MB-231, 72 h. The gist of the method: as §1
Data set [7] deals with T1, Phosphatidylinositol 4,5-bisphosphate 3-kinase catalytic subunit gamma isoform. The data set can be described thus: Inhibition of PI3K-gamma (unknown origin) after 40 mins by ADP-Glo luminescent kinase assay. Summed up:
as §2
Target sequence in this assay (P48736 whole entry, canonical isoform): as the sequence (P48736 whole entry, looked up, canonical isoform) above

Data set [8] has as its target T2, Phosphatidylinositol 4,5-bisphosphate 3-kinase catalytic subunit beta isoform. In words: Inhibition of PI3K-beta (unknown origin) after 40 mins by ADP-Glo luminescent kinase assay. The gist of the method:
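ADP-Glo reagent stopped the reaction (40 min), then detection reagent was added (60 min) and luminescence read. Percent inhibition was derived from RLU.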
Target sequence in this assay (P42338 whole entry, canonical isoform): as the sequence (P42338 whole entry, looked up, canonical isoform) above
(In general: ADP-Glo turns the ADP formed in a reaction into a luminescent signal.)

In data set [9] the target is Phosphatidylinositol 4,5-bisphosphate 3-kinase catalytic subunit delta isoform (Homo sapiens, UniProt O00329). The data set can be described thus: Inhibition of PI3K-delta (unknown origin) using PIP2 as substrate incubated for 1 hr by Kinase-Glo luminescent kinase assay.
For data set [10], the target named is Serine/threonine-protein kinase mTOR (Homo sapiens, UniProt P42345). The data set can be described thus: Inhibition of mTOR kinase (unknown origin) assessed as suppression of ULight-4E-BP1 substrate phosphorylation incubated for 1 hr by lance ultra assay.
Data set [11] in a line: Half life in rat liver microsomes. In kind it is ADME.
A short description of data set [12]: Antitumor activity against human Bel7404 cells xenografted in BALB/c nude mouse assessed as reduction in tumor volume at 50 mg/kg, po qd for 14 consecutive days relative to control. In kind it is functional, BEL-7404. Details: scale not given: the % may be the effect or the level left. Summed up:
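Male BALB/c nude mice carried implanted BEL-7404 tumours and were randomized once tumours reached 100–300 mm³ (about 12 days); there were 6 per treated group and 8 controls. Drug in 5% polysorbate 80/water was given orally once daily for 14 days from day 13. Tumour volume (1/2·a·b·b) and body weight were tracked, with sacrifice on day 29. The read-out was relative tumour volume versus vehicle, reported as mean SE.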

For orientation: IC50 means the concentration that inhibits the measured activity by half. As a reminder, the inhibition is the drop in the measured response relative to a control, in per cent. As for `CCN(CC)CC#Cc1ccnc2ccc(-c3cnc(OC)c(NS(=O)(=O)c4ccc(F)cc4F)c3)cc12`, the IC50 in data set [1] came out at 2.27 µM; in data set [3], 0.033 µM; in data set [5], 0.3 µM; with A549 it was 2.43 µM; in the data set with MDA-MB-231, 2.68 µM. In addition, the inhibition in data set [2] was determined as 68%; in [4], 21%; in [6], 1.2%.
For the compound `COc1ncc(-c2ccc3nccc(C#CCN(C)C)c3c2)cc1NS(=O)(=O)c1ccc(F)cc1`, the IC50 worked out at 1.34 µM in data set [1]; 0.032 µM in data set [3]; 1.16 µM in data set [5]; 0.97 µM with A549; 2.08 µM with MDA-MB-231. Moreover, the inhibition in data set [2] was determined as 70%; in data set [4] it was 17%; in data set [6] it was 10%.
One may read the half-life as how long it takes for the measured level to halve. As for `CCOC(=O)N1CCN(CC#Cc2ccnc3ccc(-c4cnc(OC)c(NS(=O)(=O)c5ccc(F)cc5F)c4)cc23)CC1`, the IC50 in data set [1] turned out to be 1.39 µM; in data set [3], 0.0055 µM; in data set [5], 0.48 µM; in [7], 0.004 µM; in data set [8], 0.023 µM; with A549, 0.11 µM. Further, the half-inhibitory concentration (IC50) in data set [9] amounted to 0.019 µM; with MDA-MB-231, 3.81 µM; in data set [10], 0.0099 µM. Further, the inhibition in [2] was 82%; in data set [4], 30%; in [6], 20.7%. The half-life in [11] stood at 46.5 min.
With `COc1ncc(-c2ccc3nccc(C#CCN4CCC(C)CC4)c3c2)cc1NS(=O)(=O)c1ccc(F)cc1F`, the IC50 in [1] turned out to be 4.02 µM; in data set [3], 0.07 µM; in [5], 1.55 µM; in the data set on A549 it was 2.9 µM; in the data set with MDA-MB-231, 7.99 µM. Also, the inhibition in data set [2] worked out at 49%; in data set [4], 5.8%; in data set [6], 7.7%.
Take `COc1ncc(-c2ccc3nccc(-c4ccnnc4)c3c2)cc1NS(=O)(=O)c1ccc(F)cc1F` [OMIPALISIB]: the IC50 came out at 0.01 µM in data set [1]; 0.01 µM in [5]; 0.0006 µM in [7]; 0.6 µM in the data set with A549; 0.13 µM in the data set with MDA-MB-231.
Take `COc1ncc(-c2ccc3nccc(C#CCN4CCCCC4C)c3c2)cc1NS(=O)(=O)c1ccc(F)cc1F` (centres undefined): the IC50 in data set [1] was determined as 4.52 µM; in data set [3], 0.061 µM; in data set [5], 1.14 µM; with A549 it was 1.35 µM; in the data set with MDA-MB-231 it was 4.73 µM. For the same compound, the figures for the inhibition in data set [2], in [4] and in [6] were 59%, 11% and 4.6%, respectively.
`COc1ncc(-c2ccc3nccc(C#CCN4CCCCC4)c3c2)cc1NS(=O)(=O)c1ccc(F)cc1F`: the IC50 in data set [1] amounted to 3.61 µM; in [3], 0.037 µM; in data set [5], 2.3 µM; with A549 it was 1.81 µM; in the data set on MDA-MB-231 it was 10.3 µM. In addition, the inhibition was 55% in data set [2], 1.4% in data set [4] and 3% in data set [6].
Turning to `COc1ncc(-c2ccc3nccc(C#CCN4CCOCC4)c3c2)cc1NS(=O)(=O)c1ccc(F)cc1F`, the IC50 came out at 0.51 µM in [1]; 0.0021 µM in data set [3]; 0.04 µM in [5]; 0.24 µM in the data set with A549; 1.99 µM with MDA-MB-231. Besides, the inhibition amounted to 96% in data set [2], 70% in data set [4] and 35% in [6]. Further, the half-life in data set [11] came to 36.9 min.
For `CNC(=O)c1cc(Oc2ccc(NC(=O)Nc3ccc(Cl)c(C(F)(F)F)c3)cc2)ccn1` [SORAFENIB], the Activity in data set [12] worked out at 44%.
Regarding `COc1ncc(-c2ccc3nccc(C#CCN(C4CCCCC4)C4CCCCC4)c3c2)cc1NS(=O)(=O)c1ccc(F)cc1F`, the IC50 in data set [1] was 11.7 µM; in [3], more than 0.1 µM; in data set [5] it was 6.1 µM; in the data set on A549 it was 12 µM; in the data set with MDA-MB-231 it was 27.7 µM. The inhibition in [2] worked out at 10%; in data set [4] it was 13%; in data set [6], 3.2%.
With `COc1ncc(-c2ccc3nccc(C#CCN(C)CCO)c3c2)cc1NS(=O)(=O)c1ccc(F)cc1F`, the IC50 is 1.15 µM in data set [1]; 0.0039 µM in [3]; 0.08 µM in data set [5]; 1.01 µM in the data set on A549; 2.8 µM in the data set on MDA-MB-231. In addition, the inhibition in data set [2] is 90%; in data set [4], 57%; in data set [6], 16%. The compound also showed a half-life in data set [11] of 28.4 min.
For `COc1ncc(-c2ccc3nccc(C#CCN(C)C)c3c2)cc1NS(=O)(=O)c1ccc(F)cc1F`, the IC50 came to 1.08 µM in data set [1]; 0.0037 µM in data set [3]; 0.23 µM in [5]; 0.11 µM in the data set with A549; 1.67 µM in the data set with MDA-MB-231. In addition, the inhibition in [2] stood at 81%; in [4], 41%; in data set [6], 6.1%. Moreover, the half-life in data set [11] was 18.8 min.
